# SENP6 inh: SENP6 protease inhibitors, primary screen, biochemical, luminescence, uHTS; Sentrin-specific protease 6 (Homo sapiens), Q9GZR1; Recombinant SENP6 catalytic domain, aminoluciferin luminescence; inhibition, % at 10 µM; actives 1.8% (n = 330,000); AID 2599, 2010;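 active = inhibition above about 50% at the single tested dose, limit read from the data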;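 also: plate controls were DMSO wells with enzyme for no effect and DMSO wells lacking enzyme for full effect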
# SENP7 block: SENP7 protease inhibitors, primary screen, biochemical, luminescence, uHTS; AID 434973, 2010; actives 1.5% (n = 330,000); inhibition, % at 5 µM; recombinant SENP7, Z-RLRGG-aminoluciferin luminescence, 40 min;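 active = inhibition above about 50% at the single test dose, limit read from the data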;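 also: plate controls were DMSO with enzyme for no effect and no enzyme buffer wells for full effect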
# Target sequence (Q9BQF6 706-1050 limits assumed): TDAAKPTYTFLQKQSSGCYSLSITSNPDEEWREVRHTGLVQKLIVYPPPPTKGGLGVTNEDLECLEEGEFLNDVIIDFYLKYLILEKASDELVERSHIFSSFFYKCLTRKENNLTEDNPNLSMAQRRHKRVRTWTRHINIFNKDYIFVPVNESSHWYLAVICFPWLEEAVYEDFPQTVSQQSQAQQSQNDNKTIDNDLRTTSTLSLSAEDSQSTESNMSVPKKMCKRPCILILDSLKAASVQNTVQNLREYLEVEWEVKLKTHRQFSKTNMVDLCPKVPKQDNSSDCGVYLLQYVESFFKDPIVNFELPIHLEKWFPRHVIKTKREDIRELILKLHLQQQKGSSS
# SENP8 block-1: human SENP8 protease inhibitors, primary screen, biochemical, fluorescence, Nedd8 protein substrate, uHTS. recombinant SENP8. inhibition, % at 20 µM. actives 0.64% (n = 360,000); in the data active = inhibition mostly above about 40%, no sharp cut-off; inactive = mostly below about 27%
# Target sequence (Q96LD8 whole entry, looked up): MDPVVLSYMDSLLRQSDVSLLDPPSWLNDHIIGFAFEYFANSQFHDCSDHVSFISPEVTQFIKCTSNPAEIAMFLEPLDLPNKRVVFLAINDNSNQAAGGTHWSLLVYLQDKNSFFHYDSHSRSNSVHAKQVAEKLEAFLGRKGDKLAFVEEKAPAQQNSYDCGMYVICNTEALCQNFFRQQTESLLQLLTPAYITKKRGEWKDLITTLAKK
# SENP8 block-2: SENP8 protease inhibitors, primary screen, biochemical, luminescence; Sentrin-specific protease 8 (Homo sapiens), Q96LD8; purified SENP8, Z-RLRGG-aminoluciferin cleavage; inhibition, % at 10 µM; actives 1.2% (n = 330,000); AID 2540, 2010; in the data active = inhibition above about 50%
# SENP1 FRET inh: human SENP1 catalytic domain inhibitors, primary screen, biochemical, FRET, uHTS. Sentrin-specific protease 1 (Homo sapiens), Q9P0U3. recombinant SENP1 catalytic domain, CyPet-SUMO1-YPet FRET cleavage. inhibition, % at 10 µM. actives 0.21% (n = 360,000). AID 624204, 2012;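 active = inhibition at least 30% at 10 µM, raw YFP signal under a set limit, fluorescence ratio 0.5 to 1.5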;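 also: 0% = enzyme with DMSO and 100% = no enzyme wells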
#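 system = hSENP1 catalytic domain, recombinant | reagent = SFCypet-SUMO1-SFYpet substrate at 25 nM | doses = one dose per compound, 10 µM, 0.5% DMSO | incubation = enzyme reaction for 50 min at room temperature, dark | measured by = FRET, CFP and YFP emission | controls = no-enzyme low, enzyme-DMSO high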
# UCH37 DUB inh: inhibitors of human UCH37 deubiquitinase, primary screen, biochemical, Ub-AMC cleavage, fluorescence | purified proteasome/UCH37 | inhibition, % (no concentration beside the values) | actives 0.33% (n = 330,000);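 active = mean inhibition over replicate wells above about 20%, limit read from the data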;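 also: 0% = compound-free wells with enzyme and 100% = wells lacking proteasome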
#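 System: Proteasome-associated human UCH37 deubiquitinase; Input: 0.15 nM proteasome in added enzyme buffer; Also added: Ub-AMC substrate from 1 µM stock; Incubation: 30 min compound-proteasome preincubation then 25 min substrate reaction, room temperature; Detection: fluorescence, ex 355 nm, em 460 nm; Read-out: % inhibition of Ub-AMC cleavage fluorescence; Benchmarks: no-proteasome and no-compound wells.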
# SENP8 conf: SENP8 protease inhibitors, retest, confirmation, biochemical, luminescence, single concentration. shares compounds with SENP7 block. Recombinant SENP8, Z-RLRGG-aminoluciferin luminescence, 60 min. inhibition, % at 12.5 µM. actives 40% (n = 6,200). AID 488912, 2010;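 active = mean inhibition across replicates above about 50%, limit read from the data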
# SENP6 conf: SENP6 protease inhibitors, confirmation, biochemical, luminescence, single concentration; shares compounds with SENP7 block; recombinant SENP6, Z-RLRGG-aminoluciferin luminescence; inhibition, % at 12.5 µM; actives 58% (n = 6,200)
# SENP7 conf: SENP7 protease inhibitors, retest, confirmation, biochemical, luminescence, single concentration. shares compounds with SENP7 block. recombinant SENP7, Z-RLRGG-aminoluciferin luminescence, 40 min. inhibition, % at 12.5 µM. actives 69% (n = 6,200)
# Casp3 select: caspase-3 protease inhibitors, confirmation, selectivity assay for SENP inhibitor project, biochemical, single concentration; shares compounds with SENP7 block; purified caspase-3, Z-DEVD-aminoluciferin luminescence, 60 min; inhibition, % at 12.5 µM; actives 60% (n = 6,200); AID 488918, 2010;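 active = mean inhibition above about 50%, limit read from the data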;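 also: plate controls were enzyme with DMSO for no effect and wells without caspase-3 for full effect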
# SENP luc ctr: interferes with luciferase luminescence in SENP counter-screen | inhibition, % at 12.5 µM | Pre-incubated SENP8/Z-RLRGG-aminoluciferin, luciferase luminescence interference | AID 488919 | actives 39% (n = 6,200) | shares compounds with SENP7 block;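 active = mean inhibition above about 50% when retested at one dose, limit read from the data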;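 also: plate controls were DMSO wells with completed reaction for no effect and substrate without enzyme for full effect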
# Active calls of the source: *; i = inactive; . = no result given. In the library only some 2.6% were active in any assay of this set; here they are far more common.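 The calls were made as follows, unless noted: active = mean inhibition above about 50% in the one-dose retest (limit read from the data); inactive = the rest.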
SMILES,SENP6 inh,SENP7 block,SENP8 block-1,SENP8 block-2,SENP1 FRET inh,UCH37 DUB inh,SENP8 conf,SENP6 conf,SENP7 conf,Casp3 select,SENP luc ctr
O=S1(=O)N=C(NN=Cc2ccccn2)c2ccccc21,.,.,.,.,.,4,.,.,.,.,.
Cc1ccc2oc(N=C(N)NC(=O)C(C)(C)C)nc2c1,.,.,.,.,.,-4,.,.,.,.,.
CCc1ccc(S(=O)(=O)/N=C2/C=C(Sc3ncn[nH]3)C(=O)c3ccccc32)cc1,.,.,-65,.,6,.,.,.,.,.,.
Oc1ccc(NCc2ccccc2OCc2ccccc2F)cc1,60*,31,76*,20,2,1,17,20,5,7,5
COc1ccc(C(=O)Nc2cccc(C)c2)cc1,92*,90*,16,78*,3,4,84*,86*,99*,92*,85*
Cc1nn(-c2ccccc2)c(Cl)c1/C=N/Nc1ccc(Cl)c(C(=O)O)c1,100*,92*,-16,97*,1,.,99*,100*,103*,85*,80*
CCN(CC)S(=O)(=O)c1ccc(C(=O)NCCCn2ccnc2)cc1,-17,4,3,-6,1,5,.,.,.,.,.
CC(C)C(=O)N1CCN(c2ccc(NC(=O)c3ccc([N+](=O)[O-])o3)cc2)CC1,23,13,35,1,3,4,.,.,.,.,.
CCc1ccn2cc(-c3ccc4c(c3)OCO4)nc2c1,96*,97*,-412,94*,5,-172,97*,98*,102*,96*,96*
COc1ccc(C=Nn2cnn(Cc3ccccc3Cl)c2=S)cc1OC,.,.,.,.,.,4,.,.,.,.,.
COc1ccc(C(=O)Nc2nccs2)cc1,52*,33,22,14,1,1,30,26,63*,64*,46
O=C(Nc1ccc2c(c1)OCO2)c1cnc(Cl)c(Cl)c1,59*,61*,8,45,0,-9,4,52*,85*,69*,10
CCOC(=O)CN1C(=O)S/C(=C\c2ccc(-c3ccc(C(=O)O)c(Cl)c3)o2)C1=O,-1,1,-258,7,-24,-3,.,.,.,.,.
CCOc1ccc(C=NNC(=O)c2ccccc2C)cc1CN1CC2CC(C1)c1cccc(=O)n1C2 (stereo not drawn),.,.,.,.,.,4,.,.,.,.,.
Cc1ccccc1C(=O)NC(=S)Nc1ccccc1C(=O)O,-24,-2,-36,-10,2,1,.,.,.,.,.
N#CC(C#N)=NNc1ccc([N+](=O)[O-])cc1,81*,44,24,74*,14,15,11,82*,93*,61*,83*
Cc1ccc(-c2nc3cc(NC(=O)C(C)C)ccc3o2)cc1,76*,84*,-491,35,0,-21,1,6,7,13,10
O=C(Nc1ncccc1O)c1ccc(OCC2CCCO2)cc1 (stereo not drawn),45,51*,-2,21,1,3,44,42,77*,82*,49
O=C(/C=C/c1ccco1)Oc1cc(Br)cc(C=NNC(=O)c2ccccc2O)c1,.,.,.,.,.,-24,.,.,.,.,.
O=C(Nc1sc2c(c1C(=O)O)CCCCC2)c1ccco1,97*,88*,-134,93*,2,14,96*,97*,101*,96*,95*
CC(=NNC(=O)c1cccc(NN=C(C)c2ccc([N+](=O)[O-])cc2)c1)c1ccc([N+](=O)[O-])cc1,.,.,.,.,.,6,.,.,.,.,.
CN(C)c1ccc(-c2nnc(-c3ccccc3F)o2)cc1,87*,85*,-393,77*,-19,-322,34,67*,74*,79*,32
O=C(Nc1nnc(-c2ccco2)o1)c1ccc2ccccc2c1,71*,18,10,47,2,4,25,18,14,36,9
Cc1cccc(C(=O)Nc2nc3ccc(S(C)(=O)=O)cc3s2)c1,75*,74*,-81,63*,3,-1,7,42,88*,78*,-2
Cc1cccc(NCc2nc3ccccc3n2C)c1,50*,56*,15,29,1,5,42,42,79*,71*,56*
SMILES,SENP6 inh,SENP7 block,SENP8 block-1,SENP8 block-2,SENP1 FRET inh,UCH37 DUB inh,SENP8 conf,SENP6 conf,SENP7 conf,Casp3 select,SENP luc ctr
NC(=O)NN=C/C=C/C=C/c1ccc(F)cc1,.,.,.,.,.,0,.,.,.,.,.
O=C(c1ccco1)N1CCN(C2=NS(=O)(=O)c3ccccc32)CC1,-34,-4,19,-4,0,4,.,.,.,.,.
Cc1ccc(SCC(=O)Nc2cc([N+](=O)[O-])ccc2O)cc1,-16,4,38,79*,1,4,-13,26,57*,39,38
Cc1cccc(NCC(=O)NN=Cc2cccc(Oc3ccccc3)c2)c1,.,.,.,.,.,2,.,.,.,.,.
COc1ccc(-n2nc3cc(C)c(NC(C)=O)cc3n2)cc1,24,26,-382,2,2,i,.,.,.,.,.
CCOC(=O)C1CCN(c2ccc(-c3cccs3)nn2)CC1,96*,95*,-23,91*,1,-13,94*,94*,100*,96*,90*

# Bioassay records as filed in PubChem.
